Laboratory results from ChEMBL document CHEMBL4725282, “Discovery of a Conformationally Constrained Oxazolidinone with Improved Safety and Efficacy Profiles for the Treatment of Multidrug-Resistant Tuberculosis” (J Med Chem, 2020).
Values after ≈ are worked out from the molar mass of the structure shown.

Experiments:
[1] = system: Mycobacterium tuberculosis; experiment: Antitubercular activity against linezolid-resistant Mycobacterium tuberculosis incubated for 7 days by microplate alamar blue assay; format: functional; conditions: 168 h, time 7 day
In short: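 MIC determined by microplate alamar blue assay (MABA) following a published protocol.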

[2] = Ratio of MIC for antitubercular activity against linezolid-resistant Mycobacterium tuberculosis to MIC for antitubercular activity against Mycobacterium tuberculosis H37Rv; format: functional

Row | SMILES | MIC [1] [µg/mL] | Ratio [2]
1 | NNC(=O)c1ccncc1 [ISONIAZID] | 0.04 (≈ 0.292 µM) | –
2 | CO[C@H]1/C=C/O[C@@]2(C)Oc3c(C)c(O)c4c(O)c(c(/C=N/N5CCN(C)CC5)c(O)c4c3C2=O)NC(=O)/C(C)=C\C=C\[C@H](C)[C@H](O)[C@@H](C)[C@@H](O)[C@@H](C)[C@H](OC(C)=O)[C@@H]1C [RIFAMPIN] | 0.03 (≈ 0.0365 µM) | –
3 | CC(=O)NC[C@@H]1OC(=O)N2c3cc(F)c(N4CCSCC4)cc3OC[C@@H]12 [listing 1 of 2 here] | – | 4
4 | CC(=O)NC[C@@H]1OC(=O)N2c3cc(F)c(N4CCSCC4)cc3OC[C@@H]12 [listing 2 of 2 here] | 0.24 (≈ 0.629 µM) | –
5 | CC(=O)NC[C@@H]1OC(=O)N2c3cc(F)c(N4CC[S+]([O-])CC4)cc3OC[C@@H]12 | 6.68 (≈ 16.8 µM) | 4
6 | CC(=O)NC[C@H]1CN(c2ccc(N3CCSCC3)c(F)c2)C(=O)O1 [SUTEZOLID] | 0.96 (≈ 2.72 µM) | 4
7 | CC(=O)NC[C@H]1CN(c2ccc(N3CCOCC3)c(F)c2)C(=O)O1 [LINEZOLID] | 3.92 (≈ 11.6 µM) | –
